pIC50: −log10 of the molar value.
How the values were obtained:
Genome polyprotein = Genome polyprotein (West Nile virus, UniProt P06935); experiment: Inhibition of WNV NS2B-NS3 protease by fluorescence assay
In short: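 Recombinant WNV NS2B-NS3 proteinase (10 nM, active-site titrated against aprotinin) preincubated 60 min at 18 °C with increasing inhibitor concentrations in 10 mM Tris-HCl pH 8.0, 20% glycerol, 0.005% Brij 35. Pyr-RTKR-AMC substrate at 25 μM; initial velocities read continuously at ex 360/em 465 nm. Triplicates; IC50 derived.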

[1] = Aqueous stability assessed as half life at pH 8.0 buffer; assay type: physicochemical
In short: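 Compound held in pH 8 buffer; remaining amount followed over time by LC/MS to give half-life.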

Chain of Genome polyprotein (P06935 1371-1501 limits assumed): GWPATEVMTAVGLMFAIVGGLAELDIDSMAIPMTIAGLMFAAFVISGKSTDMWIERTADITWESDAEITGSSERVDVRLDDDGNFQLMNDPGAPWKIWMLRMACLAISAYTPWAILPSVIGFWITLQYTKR
Chain of Genome polyprotein (P06935 1502-2120 limits assumed): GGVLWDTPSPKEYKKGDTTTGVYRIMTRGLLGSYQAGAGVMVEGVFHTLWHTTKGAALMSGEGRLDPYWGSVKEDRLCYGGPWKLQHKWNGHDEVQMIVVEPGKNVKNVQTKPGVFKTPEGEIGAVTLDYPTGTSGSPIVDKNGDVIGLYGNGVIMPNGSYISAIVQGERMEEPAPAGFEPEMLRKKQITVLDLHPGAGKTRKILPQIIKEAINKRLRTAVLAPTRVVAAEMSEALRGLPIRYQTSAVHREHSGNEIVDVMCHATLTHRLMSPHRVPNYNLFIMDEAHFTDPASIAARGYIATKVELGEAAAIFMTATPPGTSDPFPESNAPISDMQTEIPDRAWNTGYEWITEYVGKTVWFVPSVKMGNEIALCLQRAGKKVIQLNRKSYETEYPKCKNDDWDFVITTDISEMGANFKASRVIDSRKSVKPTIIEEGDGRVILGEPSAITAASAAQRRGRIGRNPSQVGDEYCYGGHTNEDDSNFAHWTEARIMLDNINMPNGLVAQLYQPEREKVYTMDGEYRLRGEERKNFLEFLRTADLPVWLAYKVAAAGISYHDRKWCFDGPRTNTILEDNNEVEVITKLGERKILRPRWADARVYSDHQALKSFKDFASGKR

Row | Compound | pIC50 (Genome polyprotein) | t1/2 [1]
1 | Cc1cc(OC(=O)c2c(F)ccc(C)c2F)n(Cc2ccccc2)n1 | 5.03 | –
2 | COc1ccc(Cn2nc(C)cc2CC(O)c2c(F)cccc2F)cc1 (stereo not given) | < 4.00 | –
3 | COc1ccc(Cn2nc(C)cc2CC(=O)c2ccccc2)cc1 | < 4.00 | –
4 | COc1ccc(S(=O)(=O)n2nc(OC(=O)c3ccc(F)c(F)c3F)cc2N)cc1 | 4.92 | –
5 | COc1ccc(Cn2nc(C)cc2OC(=O)c2c(F)cccc2F)cc1 | 5.06 | 1.5 h
6 | COc1ccc(S(=O)(=O)n2nc(OC(=O)c3c(Cl)cccc3Cl)cc2N)cc1 | < 4.00 | 5 h
7 | COc1ccc(Cn2nc(C)cc2CC(=O)c2c(F)cccc2F)cc1 | 4.62 | –
8 | COc1ccc(Cn2nc(C)cc2CC(=O)c2ccccc2F)cc1 | 4.41 | –
9 | COc1ccc(Cn2nc(C)cc2CC(O)c2ccccc2)cc1 (stereo not given) | < 4.00 | –
10 | COc1ccc(Cn2nc(C)cc2/C=C/c2c(F)cccc2F)cc1 | 4.86 | 13 h
11 | COc1ccc(S(=O)(=O)n2nc(OC(=O)c3c(F)c(F)c(C)c(F)c3F)cc2N)cc1 | 4.97 | –
12 | COc1ccc(S(=O)(=O)n2nc(OC(=O)c3cccc(C(F)(F)F)c3F)cc2N)cc1 | 4.34 | –
13 | COc1ccc(S(=O)(=O)n2nc(OC(=O)c3cc(F)c(F)cc3F)cc2N)cc1 | 4.58 | –
14 | COc1ccc(S(=O)(=O)n2nc(OC(=O)c3ccccc3[N+](=O)[O-])cc2N)cc1 | < 4.00 | –
15 | Cc1cc(NC(=O)c2ccccc2)n(-c2ccccc2)n1 | 4.80 | > 96 h
16 | COc1ccc(S(=O)(=O)n2nc(C)cc2NC(=O)c2ccccc2)cc1 | 5.04 | 1.25 h
17 | COc1ccc(Cn2nc(C)cc2OC(=O)c2c(F)ccc(C)c2F)cc1 | 5.03 | –
18 | COc1ccc(S(=O)(=O)n2nc(OC(=O)c3ccccc3OC)cc2N)cc1 | < 4.00 | –

Now those with a higher pIC50 (Genome polyprotein), led by results:

Row | pIC50 (Genome polyprotein) | t1/2 [1] | Compound
19 | 5.45 | – | COc1ccc(S(=O)(=O)n2nc(OC(=O)c3ccccc3C)cc2N)cc1
20 | 5.37 | 2.5 h | COc1ccc(S(=O)(=O)n2nc(OC(=O)c3c(F)ccc(C)c3F)cc2N)cc1
21 | 6.01 | 1.5 h | COc1ccc(S(=O)(=O)n2nc(OC(=O)c3c(F)ccc(F)c3F)cc2N)cc1
22 | 6.51 | 1.5 h | COc1ccc(S(=O)(=O)n2nc(OC(=O)c3c(F)cccc3F)cc2N)cc1
23 | 5.09 | – | Cc1cc(OC(=O)c2c(F)cccc2F)n(Cc2ccccc2)n1
24 | 5.74 | 4.25 h | COc1ccc(S(=O)(=O)n2nc(OC(=O)c3c(F)cc(F)cc3F)cc2N)cc1
25 | 5.31 | – | COc1ccc(S(=O)(=O)n2nc(OC(=O)c3cc(F)ccc3F)cc2N)cc1
26 | 5.71 | 7.5 h | COc1ccc(S(=O)(=O)n2nc(OC(=O)c3ccc(F)cc3F)cc2N)cc1
27 | 5.30 | – | COc1ccc(S(=O)(=O)n2nc(OC(=O)c3sccc3C)cc2N)cc1
28 | 5.39 | 15 h | COc1ccc(Cn2nc(C)cc2OC(=O)c2ccccc2)cc1
29 | 5.91 | – | COc1ccc(S(=O)(=O)n2nc(OC(=O)c3sccc3Cl)cc2N)cc1
